Measurements taken from ChEMBL document CHEMBL2346559, “Optimization of benzoxazole-based inhibitors of Cryptosporidium parvum inosine 5'-monophosphate dehydrogenase” (J Med Chem, 2013).

Columns and labels:
[1] = molecular target: T1, Inosine-5'-monophosphate dehydrogenase (Cryptosporidium parvum, UniProt Q8T6T2); test: Inhibition of Cryptosporidium parvum N-terminal His6-tagged IMPDH-mediated NADH production expressed in Escherichia coli BL21(DE3) preincubated for 5 mins prior to substrate addition by fluorescence assay
T1 sequence (Q8T6T2 whole entry): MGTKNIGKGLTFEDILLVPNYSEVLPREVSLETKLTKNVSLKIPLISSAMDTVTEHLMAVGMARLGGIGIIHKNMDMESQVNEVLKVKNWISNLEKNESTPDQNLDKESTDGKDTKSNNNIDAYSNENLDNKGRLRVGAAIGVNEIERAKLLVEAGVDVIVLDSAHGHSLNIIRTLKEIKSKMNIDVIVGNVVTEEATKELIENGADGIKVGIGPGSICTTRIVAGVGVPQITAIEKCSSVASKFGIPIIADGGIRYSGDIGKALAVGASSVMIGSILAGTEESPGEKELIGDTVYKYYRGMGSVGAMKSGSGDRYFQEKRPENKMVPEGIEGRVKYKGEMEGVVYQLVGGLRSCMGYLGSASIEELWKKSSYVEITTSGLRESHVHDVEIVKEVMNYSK

Toxoplasma gondii [2] = test: Antiparasitic activity against wild-type Toxoplasma gondii expressing eukaryotic IMPDH; format: functional, organism-based
[3] = Cytotoxicity against African green monkey COS cells after 3 days by Alamar blue assay; format: cell-based; conditions: chlorocebus aethiops, read-out: LD50
Method in brief: (§1)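 Tested in parallel against HeLa, HEK293, COS and CHO cells. Viability was read as metabolic activity by alamarBlue and expressed as LD50.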

[4] = molecular target: Inosine-5'-monophosphate dehydrogenase 2 (Homo sapiens, UniProt P12268); test: Inhibition of human IMPDH2
Toxoplasma gondii [5] = test: Selectivity ratio of EC50 for wild-type Toxoplasma gondii to EC50 for Toxoplasma gondii expressing Cryptosporidium parvum IMPDH; format: functional
Toxoplasma gondii [6] = test: Antiparasitic activity against transgenic Toxoplasma gondii expressing Cryptosporidium parvum IMPDH; format: functional, organism-based
Method in brief: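 Engineered T. gondii strain that depends on CpIMPDH for guanine nucleotide synthesis, run alongside the wild-type RH strain, whose native eukaryotic IMPDH also gauges host-cell cytotoxicity. Antiparasitic EC50 is the average of three independent determinations unless otherwise stated, with some values from two determinations.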

[7] = Cytotoxicity against CHO cells after 3 days by Alamar blue assay; format: cell-based, Cricetulus griseus; conditions: chinese hamster, read-out: LD50; method in brief: as §1
[8] = Cytotoxicity against human HEK293 cells after 3 days by Alamar blue assay; format: cell-based; conditions: read-out: LD50; method in brief: as §1
[9] = Cytotoxicity against human HeLa cells after 3 days by Alamar blue assay; format: cell-based; conditions: read-out: LD50; method in brief: as §1
[10] = molecular target: T1, Inosine-5'-monophosphate dehydrogenase; test: Inhibition of Cryptosporidium parvum N-terminal His6-tagged IMPDH-mediated NADH production expressed in Escherichia coli BL21(DE3) preincubated for 5 mins prior to substrate addition by fluorescence assay in presence of BSA
Method in brief: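 Same CpIMPDH fluorescence assay (10 nM enzyme, 300 μM NAD, 150 μM IMP, pH 8.0 Tris buffer, 25 °C, 5 min inhibitor preincubation), run with 0.05% fatty-acid-free BSA added to gauge nonspecific protein binding. Quadruplicate points; IC50 averaged over three determinations.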

Liver [11] = test: Half life in mouse liver microsomes by LC/MS/MS analysis in presence of NADPH; format: ADME, Microsome
Method in brief: (§2)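 Incubation with mouse liver microsomes at 37 °C, with and without NADPH. Percent of compound remaining measured at several time points; half-life from a fit to first-order decay.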

Liver [12] = test: Half life in mouse liver microsomes by LC/MS/MS analysis; format: ADME, Microsome; method in brief: as §2

Row | Structure (SMILES) | IC50 [1] [nM] | EC50 (Toxoplasma gondii [2]) [nM] | CC50 at 72 h [3] [nM] | IC50 [4] [nM] | Ratio EC50 (Toxoplasma gondii [5]) | EC50 (Toxoplasma gondii [6]) [nM] | CC50 at 72 h [7] [nM] | CC50 at 72 h [8] [nM] | CC50 at 72 h [9] [nM] | IC50 [10] [nM] | t1/2 (Liver [11]) [min] | t1/2 (Liver [12]) [min]
1 | CC(Oc1cccc(Cl)c1Cl)C(=O)Nc1ccc2oc(-c3ccncc3)nc2c1 (stereo not drawn) | 3 | 8000 | > 50000 | > 5000 | 40 | 220 | > 50000 | > 50000 | > 50000 | 11 |  | 
2 | CC(Oc1ccccc1)C(=O)Nc1ccc2nc(-c3ccncc3)[nH]c2c1 (stereo not drawn) | > 5000 | 9000 |  | > 5000 | 1 | 9000 |  |  |  |  |  | 
3 | COc1cccc(O[C@@H](C)C(=O)Nc2ccc3oc(-c4ccncc4)nc3c2)c1OC | 50 | 21000 |  | > 5000 | 30 | 700 |  |  |  | 60 |  | 
4 | CC(C)C(Oc1cccc2ccccc12)C(=O)Nc1ccc2oc(-c3ccncc3)nc2c1 (stereo not drawn) | 24 |  |  | > 5000 |  |  |  |  |  | 57 |  | 
5 | CC(Oc1ccccc1)C(=O)Nc1ccc2oc(-c3ccncc3)nc2c1 (stereo not drawn) | 40 | 7000 |  | > 5000 | 2 | 4000 |  |  |  | 50 |  | 
6 | C[C@H](Nc1cccc(Cl)c1Cl)C(=O)Nc1ccc2oc(-c3ccncc3)nc2c1 | 0.5 |  | > 50000 | > 5000 |  |  | > 50000 | > 50000 | > 50000 |  | 44 | 110
7 | CC(Oc1ccccc1Cl)C(=O)Nc1ccc2oc(-c3ccncc3)nc2c1 (stereo not drawn) | 19 | 3000 | > 50000 | > 5000 | 3 | 900 | > 50000 | 12500 | > 50000 | 50 |  | 
8 | CC(Oc1ccc(Cl)c2ccccc12)C(=O)Nc1ccc2oc(-c3ccncc3)nc2c1 (stereo not drawn) | 27 |  |  | > 5000 |  |  |  |  |  | 53 |  | 
9 | CC(Oc1ccccc1)c1cn(-c2ccc3oc(-c4cncs4)nc3c2)nn1 (stereo not drawn) | > 5000 |  |  | > 5000 |  |  |  |  |  |  |  | 
10 | CC(Oc1ccc(Cl)cc1Cl)C(=O)Nc1ccc2oc(-c3cccnc3)nc2c1 (stereo not drawn) | 150 |  |  | > 5000 |  |  |  |  |  | 600 |  | 
11 | C[C@@H](C(=O)Nc1ccc2oc(-c3ccncc3)nc2c1)c1cccc(Cl)c1Cl | 60 |  |  | > 5000 |  |  |  |  |  |  | 25 | 130
12 | CC(Oc1ccc(Cl)c2ccccc12)C(=O)Nc1ccc2oc(-c3cncs3)nc2c1 (stereo not drawn) | 28 | 5000 |  | > 5000 | 3 | 2000 |  |  |  | 70 |  | 
13 | C[C@H](C(=O)Nc1ccc2oc(-c3ccncc3)nc2c1)c1ccccc1 | > 5000 |  |  | > 5000 |  |  |  |  |  |  |  | 
14 | C[C@H](Oc1cccc(Cl)c1Cl)C(=O)Nc1ccc2oc(-c3ccncc3)nc2c1 | 1.2 | 5000 |  | > 5000 | 16 | 300 |  |  |  | 3.5 | 9 | 12
15 | CC(Oc1ccc(Cl)cc1Cl)C(=O)Nc1ccc2oc(-c3ccccn3)nc2c1 (stereo not drawn) | 210 |  |  | > 5000 |  |  |  |  |  | 800 |  | 
16 | C[C@H](Oc1cccc2ccccc12)C(=O)Nc1ccc2oc(-c3ccc[nH]3)nc2c1 | 26 | 1700 |  | > 5000 | 1.7 | 1000 |  |  |  | 50 |  | 
17 | CC(C)(Oc1ccc(Cl)cc1)C(=O)Nc1ccc2oc(-c3ccncc3)nc2c1 | > 5000 |  |  | > 5000 |  |  |  |  |  |  |  | 
18 | C[C@H](Oc1cccc(Cl)c1Cl)C(=O)Nc1ccc2nc(-c3cncs3)oc2c1 | 7 |  |  | > 5000 |  |  |  |  |  | 60 |  | 
19 | C[C@@H](Oc1cccc2ccccc12)C(=O)Nc1ccc2oc(-c3ccncc3)nc2c1 | 400 |  |  | > 5000 |  |  |  |  |  | 380 |  | 
20 | CC(Oc1c(Cl)cccc1Cl)C(=O)Nc1ccc2oc(-c3ccncc3)nc2c1 (stereo not drawn) | > 5000 |  |  | > 5000 |  |  |  |  |  |  |  | 
21 | CC(Oc1ccc(Cl)cc1)C(=O)Nc1ccc2oc(-c3ccncc3)nc2c1 (stereo not drawn) | 105 |  |  | > 5000 |  |  |  |  |  | 118 |  | 
